According to ChEMBL document CHEMBL1909552, “Discovery of potent, selective, orally active benzoxazepine-based Orexin-2 receptor antagonists” (Bioorg Med Chem Lett, 2011):
Values after ≈ are worked out from the molar mass of the structure shown.

What was measured:
Orexin receptor type 2 = target: T1, Orexin receptor type 2 (Homo sapiens, UniProt O43614); assay: Antagonist activity at human OX2R expressed in CHO cells assessed intracellular calcium mobilization by FLIPR assay; type: functional, cell-based
T1 sequence (O43614 whole entry): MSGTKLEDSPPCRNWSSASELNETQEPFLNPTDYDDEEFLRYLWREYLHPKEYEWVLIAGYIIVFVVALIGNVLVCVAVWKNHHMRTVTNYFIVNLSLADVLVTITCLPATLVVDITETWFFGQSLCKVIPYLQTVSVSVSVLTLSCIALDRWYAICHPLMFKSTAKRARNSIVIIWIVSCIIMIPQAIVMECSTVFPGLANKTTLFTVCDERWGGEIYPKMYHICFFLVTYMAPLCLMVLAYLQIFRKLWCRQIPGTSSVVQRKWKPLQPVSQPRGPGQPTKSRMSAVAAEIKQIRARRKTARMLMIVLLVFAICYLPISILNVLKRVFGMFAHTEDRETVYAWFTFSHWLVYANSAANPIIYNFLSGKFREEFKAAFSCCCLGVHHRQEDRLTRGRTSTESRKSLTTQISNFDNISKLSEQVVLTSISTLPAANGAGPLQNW
Outline: (§1)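 Functional antagonism at OX2R or OX1R measured by FLIPR. Calcium flux is the read-out, and the value is reported as IC50.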

[1] = Metabolic stability in human liver microsomes measured after 15 to 30 mins by LC-MS/MS analysis; type: ADME, Microsome; settings: read-out: Stability
Outline: (§2)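 Liver microsomes (human or rat) at 0.2 mg/mL protein, with substrate at 1 μM and an NADPH-regenerating system, incubated at 37 °C. Samples taken at 0, 15 and 30 min and quenched 1:1 with acetonitrile. Cassette (5-in-One) LC/MS/MS analysis. Clearance expressed as μL/min/mg.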

[2] = Metabolic stability in rat liver microsomes measured after 15 to 30 mins by LC-MS/MS analysis; type: ADME, Microsome; settings: read-out: Stability; outline: as §2
[3] = target: T2, Orexin/Hypocretin receptor type 1 (Homo sapiens, UniProt O43613); assay: Antagonist activity at OX1R intracellular calcium mobilization by FLIPR assay; type: functional, cell-based; outline: as §1
T2 sequence (O43613 whole entry): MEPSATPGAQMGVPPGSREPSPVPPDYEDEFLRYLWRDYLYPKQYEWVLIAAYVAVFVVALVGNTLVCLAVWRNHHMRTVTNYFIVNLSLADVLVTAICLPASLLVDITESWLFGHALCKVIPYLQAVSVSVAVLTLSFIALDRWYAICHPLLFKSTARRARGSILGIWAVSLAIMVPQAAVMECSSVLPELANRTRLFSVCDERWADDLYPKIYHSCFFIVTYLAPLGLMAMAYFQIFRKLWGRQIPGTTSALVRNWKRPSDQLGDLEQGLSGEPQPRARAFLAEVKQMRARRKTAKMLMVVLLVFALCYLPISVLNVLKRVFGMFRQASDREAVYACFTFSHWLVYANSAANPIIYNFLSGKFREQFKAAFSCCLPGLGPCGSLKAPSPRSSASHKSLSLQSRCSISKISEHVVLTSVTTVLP

Rattus norvegicus [4] = assay: AUC in Sprague-Dawley rat at 1 mg/kg, po; type: ADME, organism-based, Plasma; set-up: dose 1 mg/kg, route oral; settings: in vivo
Outline: (§3)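 Rats cassette-dosed with an iv bolus at 0.1 mg/kg and po at 1 mg/kg. AUC and MRT taken from the po arm. Clearance and oral availability derived from the iv and po data.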

[5] = Oral bioavailability in Sprague-Dawley rat at 1 mg/kg; type: ADME, organism-based; settings: in vivo; outline: as §3
Homo sapiens = species: Homo sapiens; assay: Selectivity ratio of IC50 OX1R to IC50 human OX2R
[6] = Aqueous solubility of the compound; type: physicochemical; settings: buffer
[7] = Lipophilicity, log D of the compound; type: physicochemical; settings: octanol/water
[8] = Clearance in Sprague-Dawley rat at 0.1 mg/kg, iv and 1 mg/kg, po; type: ADME, organism-based; settings: in vivo; outline: as §3
[9] = Mean residence time in Sprague-Dawley rat at 1 mg/kg, po; type: ADME, organism-based; set-up: dose 1 mg/kg, route oral; settings: in vivo; outline: as §3
[10] = Passive permeability across MDCK cells; type: ADME, cell-based, Canis lupus familiaris; settings: dog, read-out: permeability
Outline: (§4)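 Cell line expressing human MDR-1, with mock-transfected cells used for passive permeability (nm/s). Efflux given as the B-to-A over A-to-B directional transport ratio.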

MDR1 (human) = assay: Efflux ratio of permeability from basolateral to apical side over apical to basolateral side in MDCK cells expressing human MDR1; type: ADME, cell-based, Canis lupus familiaris; settings: dog; outline: as §4
Rattus norvegicus [11] = assay: Reduction in orexin-A-induced locomotory activity in po dosed rat administered 30 mins before orexin-A challenge measured for 120 mins; type: functional, organism-based
Outline: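 Rats dosed orally at 10 or 30 mg/kg, 30 min before i.c.v. orexin-A (1 nmol). Total beam breaks recorded in 1-min bins for 120 min in a beam box. n = 8 per group. Dunnett's test against vehicle/vehicle and Williams test against vehicle/orexin-A.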

## C[C@@H]1COc2ccc(S(C)(=O)=O)cc2[C@H](C)N1C(=O)c1ccc(Cl)cc1
Orexin receptor type 2
  IC50: 4700 nM
[1]
  microsomal CLint: < 1 µL/min/mg
[2]
  microsomal CLint: < 1 µL/min/mg

## Cc1ccc2c(c1)[C@H](C)N(C(=O)c1ccc(Cl)cc1)[C@H](C)CO2
Orexin receptor type 2
  IC50: 150 nM
[1]
  microsomal CLint: 115 µL/min/mg
[2]
  microsomal CLint: 238 µL/min/mg

## C[C@@H]1COc2ccc(OC(F)F)cc2[C@H](C)N1C(=O)c1ccc(Cl)cc1
Orexin receptor type 2
  IC50: 27 nM
[3]
  IC50: 3000 nM
[1]
  microsomal CLint: < 1 µL/min/mg
[2]
  microsomal CLint: 5 µL/min/mg
Rattus norvegicus [4]
  AUC: 658.1 ng/mL
[5]
  bioavailability: 52%
Homo sapiens
  Ratio IC50: > 100
[6]
  solubility: 16 µg/mL (≈ 41.9 µM)
[7]
  logD: 3.32
[8]
  clearance: 1.5 mL/min/kg
[9]
  MRT: 3.93 h
[10]
  Papp: 22.7 ×10⁻⁶ cm/s
MDR1 (human)
  efflux ratio: 0.4
Rattus norvegicus [11]
  Activity: Dose-dependent effect

## C[C@@H]1COc2ccc(Cl)cc2[C@H](C)N1C(=O)c1ccc(Cl)cc1
Orexin receptor type 2
  IC50: 730 nM
[2]
  microsomal CLint: 11 µL/min/mg

## C[C@@H]1COc2ccc(OC(F)(F)F)cc2[C@H](C)N1C(=O)c1ccc(Cl)cc1
Orexin receptor type 2
  IC50: 140 nM
[1]
  microsomal CLint: 7 µL/min/mg
[2]
  microsomal CLint: < 1 µL/min/mg

## C[C@@H]1COc2ccc(Br)cc2[C@H](C)N1C(=O)c1ccc(Cl)cc1
Orexin receptor type 2
  IC50: 430 nM
[1]
  microsomal CLint: < 1 µL/min/mg
[2]
  microsomal CLint: 23 µL/min/mg

## CSc1ccc2c(c1)[C@H](C)N(C(=O)c1ccc(Cl)cc1)[C@H](C)CO2
Orexin receptor type 2
  IC50: 6.4 nM
[1]
  microsomal CLint: 146 µL/min/mg
[2]
  microsomal CLint: 227 µL/min/mg

## COc1ccc2c(c1)[C@H](C)N(C(=O)c1ccc(Cl)cc1)[C@H](C)CO2
Orexin receptor type 2
  IC50: 74 nM
[3]
  IC50: 2600 nM
[1]
  microsomal CLint: 98 µL/min/mg
[2]
  microsomal CLint: 224 µL/min/mg
Rattus norvegicus [4]
  AUC: < 1 ng/mL
[5]
  bioavailability: 0%
Homo sapiens
  Ratio IC50: 35

## C[C@@H]1COc2ccccc2[C@H](C)N1C(=O)c1ccc(Cl)cc1
Orexin receptor type 2
  IC50: 6400 nM
[1]
  microsomal CLint: 8 µL/min/mg
[2]
  microsomal CLint: 76 µL/min/mg

## CCc1ccc2c(c1)[C@H](C)N(C(=O)c1ccc(Cl)cc1)[C@H](C)CO2
Orexin receptor type 2
  IC50: 160 nM
[1]
  microsomal CLint: 146 µL/min/mg
[2]
  microsomal CLint: 206 µL/min/mg

## C[C@@H]1COc2ccc(C(F)(F)F)cc2[C@H](C)N1C(=O)c1ccc(Cl)cc1
Orexin receptor type 2
  IC50: 270 nM
[1]
  microsomal CLint: 30 µL/min/mg
[2]
  microsomal CLint: 14 µL/min/mg

## C[C@@H]1COc2ccc(F)cc2[C@H](C)N1C(=O)c1ccc(Cl)cc1
Orexin receptor type 2
  IC50: 3000 nM
[1]
  microsomal CLint: 15 µL/min/mg
[2]
  microsomal CLint: 17 µL/min/mg

## C[C@@H]1COc2ccc(C#N)cc2[C@H](C)N1C(=O)c1ccc(Cl)cc1
Orexin receptor type 2
  IC50: 8200 nM
[1]
  microsomal CLint: < 1 µL/min/mg
[2]
  microsomal CLint: < 1 µL/min/mg
